The source made the active and inactive calls. The rule behind the calls is not given here.
Key:
[1] = molecular target: T1, Protein cereblon/Indoleamine 2,3-dioxygenase 1 (Homo sapiens, UniProt P14902+Q96SW2); assay: PROTAC activity at CRBN/IDO1 in human U87 cells assessed as induction of IDO1 degradation by measuring remaining activity at 0.001 uM pretreated with IFN-gamma for 24 hrs followed by compound addition and measured after 24 hrs by Western blotting analysis (reference value: 100%); format: cell-based
T1 sequence (P14902 whole entry, looked up): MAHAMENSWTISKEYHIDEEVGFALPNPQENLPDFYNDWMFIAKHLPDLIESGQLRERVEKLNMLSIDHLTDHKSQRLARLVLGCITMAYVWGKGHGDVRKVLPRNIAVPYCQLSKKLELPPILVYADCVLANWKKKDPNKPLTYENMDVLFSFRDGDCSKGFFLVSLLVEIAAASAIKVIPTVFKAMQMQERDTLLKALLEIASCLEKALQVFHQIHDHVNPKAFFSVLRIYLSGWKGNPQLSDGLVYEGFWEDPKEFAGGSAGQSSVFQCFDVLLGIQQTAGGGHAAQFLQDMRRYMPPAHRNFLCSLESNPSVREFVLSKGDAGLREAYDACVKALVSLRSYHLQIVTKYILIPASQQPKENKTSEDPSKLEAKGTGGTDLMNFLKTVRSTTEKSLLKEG
T1 sequence (Q96SW2 whole entry, looked up): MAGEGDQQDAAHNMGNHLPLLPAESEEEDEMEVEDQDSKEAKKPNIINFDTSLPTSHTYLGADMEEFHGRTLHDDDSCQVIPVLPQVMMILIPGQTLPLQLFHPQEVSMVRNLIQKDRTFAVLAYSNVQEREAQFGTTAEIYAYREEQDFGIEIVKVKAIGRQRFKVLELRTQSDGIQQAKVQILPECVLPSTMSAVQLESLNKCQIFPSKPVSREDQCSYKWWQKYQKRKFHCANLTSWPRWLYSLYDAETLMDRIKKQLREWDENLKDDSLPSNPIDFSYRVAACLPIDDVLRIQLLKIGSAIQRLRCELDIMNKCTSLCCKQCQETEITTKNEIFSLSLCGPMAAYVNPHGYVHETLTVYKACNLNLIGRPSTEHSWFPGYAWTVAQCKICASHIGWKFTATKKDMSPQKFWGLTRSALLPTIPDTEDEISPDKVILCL
In short: (§1)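 U87 cells given an extended dose range of PROTAC for 24 h, then Western blot for IDO1. IFNγ-induced IDO1 levels normalised to untreated samples. n = 3 independent experiments; mean ± SEM.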

[2] = molecular target: T1, Protein cereblon/Indoleamine 2,3-dioxygenase 1; assay: PROTAC activity at CRBN/IDO1 in human MDA-MB-231 cells assessed as induction of IDO1 degradation pretreated with IFN-gamma for 24 hrs followed by compound addition and measured after 24 hrs by Western blotting analysis; format: cell-based; settings: dose 50-100 nM
In short: (§2)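 Cells had IDO1 induced with IFNγ, then were treated at the indicated concentrations for 24 h. Lines: PDX-6 and PDX-38 adult GBM PDX cells, U87 overexpressing GFP-fused IDO1, PC-3, KNS42, MDA-MB-231, SW-1990 and SKOV-3. Lysates probed for IDO1 and GAPDH by Western blot; representative of 3 separate replicates.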

[3] = molecular target: T1, Protein cereblon/Indoleamine 2,3-dioxygenase 1; assay: PROTAC activity at CRBN/IDO1 in human GBM43 cell assessed as induction of IDO1 degradation at 0.1 uM pretreated with IFN-gamma for 24 hrs followed by compound addition and measured after 24 hrs by Western blotting analysis (reference value: 100%); format: cell-based
In short: (§3)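 GBM43 patient-derived cells given an extended dose range of PROTAC for 24 h. Protein analysed by Western blot for IDO1, and IFNγ-induced IDO1 normalised to untreated samples. n = 3 independent experiments; data as mean ± SEM.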

KNS-42 = assay: Inhibition of kynurenine production in human KNS-42 cells pretreated with IFN-gamma for 24 hrs followed by compound addition and measured after 24 hrs by Ehrlich's reagent based analysis; format: functional, cell-based; settings: dose 50-100 nM
[4] = molecular target: T1, Protein cereblon/Indoleamine 2,3-dioxygenase 1; assay: PROTAC activity at CRBN/IDO1 in human GBM43 cell assessed as induction of IDO1 degradation at 3 uM pretreated with IFN-gamma for 24 hrs followed by compound addition and measured after 24 hrs by Western blotting analysis (reference value: 100%); format: cell-based; in short: as §3
[5] = molecular target: T1, Protein cereblon/Indoleamine 2,3-dioxygenase 1; assay: PROTAC activity at CRBN/IDO1 in human U87 cells assessed as induction of IDO1 degradation by measuring remaining activity at 0.03 uM pretreated with IFN-gamma for 24 hrs followed by compound addition and measured after 24 hrs by Western blotting analysis (reference value: 100%); format: cell-based; in short: as §1
[6] = molecular target: T1, Protein cereblon/Indoleamine 2,3-dioxygenase 1; assay: PROTAC activity at CRBN/IDO1 in human U87 cells assessed as induction of IDO1 degradation by measuring remaining activity at 100 nM pretreated with IFN-gamma for 24 hrs followed by compound addition and measured after 2 hrs by Western blotting analysis (reference value: 100%); format: cell-based
In short: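 U87 cells under single continuous PROTAC treatment (50 and 100 nM), sampled at multiple time points up to 72 h. IDO1 assessed by Western blot.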

[7] = molecular target: T1, Protein cereblon/Indoleamine 2,3-dioxygenase 1; assay: PROTAC activity at CRBN/IDO1 in human U87 cells assessed as induction of IDO1 degradation by measuring remaining activity at 3 uM pretreated with IFN-gamma for 24 hrs followed by compound addition and measured after 24 hrs by Western blotting analysis (reference value: 100%); format: cell-based; in short: as §1
[8] = Cmax in female C57BL/6J mouse brain at 50 mg/kg, ip by LC-MS/MS analysis; format: ADME, organism-based
PC-3 = assay: Inhibition of kynurenine production in human PC-3 cells pretreated with IFN-gamma for 24 hrs followed by compound addition and measured after 24 hrs by Ehrlich's reagent based analysis; format: functional, cell-based; settings: dose 50-100 nM
[9] = AUC (0 to infinity) in female C57BL/6J mouse brain at 50 mg/kg, ip by LC-MS/MS analysis; format: ADME, organism-based
[10] = molecular target: T1, Protein cereblon/Indoleamine 2,3-dioxygenase 1; assay: PROTAC activity at CRBN/IDO1 in human GBM43 cell assessed as induction of IDO1 degradation at 0.03 uM pretreated with IFN-gamma for 24 hrs followed by compound addition and measured after 24 hrs by Western blotting analysis (reference value: 100%); format: cell-based; in short: as §3
[11] = molecular target: T1, Protein cereblon/Indoleamine 2,3-dioxygenase 1; assay: PROTAC activity at CRBN/IDO1 in human U87 cells assessed as induction of IDO1 degradation at 100 nM at 1 uM pretreated with IFN-gamma for 24 hrs followed by compound addition and measured after 24 hrs in presence of MG132 by Western blotting analysis; format: cell-based
[12] = molecular target: T1, Protein cereblon/Indoleamine 2,3-dioxygenase 1; assay: PROTAC activity at CRBN/IDO1 in human U87 cells assessed as induction of IDO1 degradation by measuring remaining activity at 0.01 uM pretreated with IFN-gamma for 24 hrs followed by compound addition and measured after 24 hrs by Western blotting analysis (reference value: 100%); format: cell-based; in short: as §1
SW1990 = assay: Inhibition of kynurenine production in human SW1990 cells pretreated with IFN-gamma for 24 hrs followed by compound addition and measured after 24 hrs by Ehrlich's reagent based analysis; format: functional, cell-based; settings: dose 50-100 nM
[13] = molecular target: T1, Protein cereblon/Indoleamine 2,3-dioxygenase 1; assay: PROTAC activity at CRBN/IDO1 in human SW1990 cells assessed as induction of IDO1 degradation pretreated with IFN-gamma for 24 hrs followed by compound addition and measured after 24 hrs by Western blotting analysis; format: cell-based; settings: dose 50-100 nM; in short: as §2
[14] = molecular target: T1, Protein cereblon/Indoleamine 2,3-dioxygenase 1; assay: PROTAC activity at CRBN/IDO1 in human U87 cells assessed as induction of IDO1 degradation by measuring remaining activity at 1 uM pretreated with IFN-gamma for 24 hrs followed by compound addition and measured after 24 hrs by Western blotting analysis (reference value: 100%); format: cell-based; in short: as §1
Kelly [15] = assay: Downregulation of EPHX2 protein level in human Kelly cells at 1 uM incubated for 24 hrs by proteomics analysis; format: functional, cell-based
[16] = molecular target: T1, Protein cereblon/Indoleamine 2,3-dioxygenase 1; assay: PROTAC activity at CRBN/IDO1 in human GBM43 cell assessed as induction of IDO1 degradation at 1 uM pretreated with IFN-gamma for 24 hrs followed by compound addition and measured after 24 hrs by Western blotting analysis (reference value: 100%); format: cell-based; in short: as §3
[17] = molecular target: T1, Protein cereblon/Indoleamine 2,3-dioxygenase 1; assay: PROTAC activity at CRBN/IDO1 in human U87 cells assessed as induction of IDO1 degradation by measuring remaining activity at 50 nM pretreated with IFN-gamma for 24 hrs followed by compound addition and measured after 24 hrs by Western blotting analysis (reference value: 100%); format: cell-based
[18] = molecular target: T1, Protein cereblon/Indoleamine 2,3-dioxygenase 1; assay: PROTAC activity at CRBN/IDO1 in human U87 cells assessed as induction of IDO1 degradation by measuring remaining activity at 100 nM pretreated with IFN-gamma for 24 hrs followed by compound addition and measured after 24 hrs by Western blotting analysis (reference value: 100%); format: cell-based
Kelly [19] = assay: Downregulation of SALL4 protein level in human Kelly cells at 1 uM incubated for 24 hrs by proteomics analysis; format: functional, cell-based
[20] = molecular target: T1, Protein cereblon/Indoleamine 2,3-dioxygenase 1; assay: PROTAC activity at CRBN/IDO1 in human U87 cells assessed as induction of IDO1 degradation by measuring remaining activity at 0.003 uM incubated for 24 hrs by Western blotting analysis (reference value: 100%); format: cell-based
[21] = molecular target: T1, Protein cereblon/Indoleamine 2,3-dioxygenase 1; assay: PROTAC activity at CRBN/IDO1 in human U87 cells assessed as induction of IDO1 degradation by measuring remaining activity at 10 uM pretreated with IFN-gamma for 24 hrs followed by compound addition and measured after 24 hrs by Western blotting analysis (reference value: 100%); format: cell-based; in short: as §1

C[C@@H](C(=O)Nc1cccc(OC2CCN(C(=O)CN3CCC(N4CCN(c5ccc6c(c5)C(=O)N(C5CCC(=O)NC5=O)C6=O)CC4)CC3)CC2)c1)[C@H]1CC[C@@H](c2ccnc3ccc(F)cc32)CC1 (some centres undefined)
Activity [1]: 83%
Activity [2]: Dose-dependent-effect
Activity [3]: 13%
inhibition (KNS-42): Dose-dependent-effect
Activity [4]: 77%
Activity [5]: 27%
Activity [6]: 86%
Activity [7]: 55%
Cmax [8]: 100 nM
inhibition (PC-3): Dose-dependent-effect
AUC(0-inf) [9]: 1 µM·h
Activity [10]: 34%
Activity [11]: inactive
Activity [12]: 48%
inhibition (SW1990): Dose-dependent-effect
Activity [13]: Dose-dependent-effect
Activity [14]: 35%
Activity (Kelly [15]): Active
Activity [16]: 47%
Activity [17]: 28%
Activity [18]: 24%
Activity (Kelly [19]): Active
Activity [20]: 71%
Activity [21]: 69%

Reference: ChEMBL document CHEMBL6153131, “Rational Design and Optimization of a Potent IDO1 Proteolysis Targeting Chimera (PROTAC)” (J Med Chem, 2025)
